Assay results of several laboratories.
Compare with care: the assays were run in different laboratories. Converted amounts (≈) assume the structure as drawn.

| SMILES | target or system | test | test system | conditions | endpoint | result |
| --- | --- | --- | --- | --- | --- | --- |
| CN(C)CCNC(=O)c1ccc(-c2nc3ccc4[nH]ncc4c3c3c2CCCC3)c(F)c1 | G-361 | cell growth or viability |  | 72 h | GI50 | 3.27 µM |
| Oc1cc(O)c2c(c1)O[C@H](c1cc(O)c(O)c(O)c1)[C@@H](O)C2 | Streptococcus gordonii | microbial killing, broth dilution |  |  | MBC | 100 µg/mL (≈ 327 µM) |
| CCCCCCC#Cc1cncc(-c2nnc(SCc3cc([N+](=O)[O-])cc([N+](=O)[O-])c3)n2CCCN)c1 | Acinetobacter baumannii | microbial growth, broth dilution | ATCC17978 |  | MIC | 32 µg/mL (≈ 61.1 µM) |
| CO/N=C(\C(=O)N[C@@H]1C(=O)N2C(C(=O)O)=CCS[C@H]12)c1csc(N)n1 | Acinetobacter baumannii | microbial growth, broth dilution | ATCCBAA1605 |  | MIC | > 64 µg/mL |
| C[C@@H]1O[C@@H](OC[C@H]2O[C@@H](Oc3c(-c4ccc(O)c(O)c4)oc4cc(O)cc(O)c4c3=O)[C@H](O)[C@@H](O)[C@@H]2O)[C@H](O)[C@H](O)[C@H]1O | Streptococcus gordonii | microbial growth, disc diffusion |  | 500 µg/disc | inhibition zone | 13 mm |
| O=C1C(=Nc2ccc(Cl)cc2)c2ccccc2N1Cc1cccc(Cl)c1 | B16 | cell growth or viability, MTT |  | 48 h | IC50 | 1560 nM |
| O=C1O[C@H]2[C@@H]3OC(=O)c4cc(O)c(O)c(O)c4-c4c(O)c(O)c5oc(=O)c6c(c(O)c(O)c7oc(=O)c4c5c76)-c4c(cc(O)c(O)c4O)C(=O)OC[C@H]3OC(O)[C@@H]2OC(=O)c2cc(O)c(O)c(O)c2-c2c1cc(O)c(O)c2O (mixture of isomers) | Streptococcus gordonii | microbial growth, disc diffusion |  | 500 µg/disc | inhibition zone | 14.2 mm |
| Cc1n[nH]c2ccc3nc(-c4ccc(C(=O)NCCN(C)C)cc4)c4c(c3c12)CCCCC4 | G-361 | cell growth or viability |  | 72 h | GI50 | > 10 µM |
| CC(C)c1cccc(C(C)C)c1N=C1C(=O)N(Cc2ccccc2)c2ccccc21 | B16 | cell growth or viability, MTT |  | 48 h | IC50 | 6770 nM |
| C[C@@H](O)[C@H]1C(=O)N2C(C(=O)O)=C(SCCN=CN)C[C@H]12 | Acinetobacter baumannii | microbial growth, broth dilution | ATCCBAA1605 |  | MIC | > 64 µg/mL |
| O=C1OC[C@H]2OC(O)[C@H](O)[C@@H](O)[C@@H]2OC(=O)c2cc(O)c(O)c(O)c2-c2c(O)c(O)c3oc(=O)c4c(c(O)c(O)c5oc(=O)c2c3c54)-c2c1cc(O)c(O)c2O (mixture of isomers) | Streptococcus gordonii | microbial killing, broth dilution |  |  | MBC | 400 µg/mL |
| CN(C)[C@@H]1C(O)=C(C(N)=O)C(=O)[C@@]2(O)C(O)=C3C(=O)c4c(O)cccc4[C@@](C)(O)[C@H]3C[C@@H]12 | Acinetobacter baumannii | microbial growth, broth dilution | ATCC19606 |  | MIC | 4 µg/mL (≈ 9 µM) |
| CCc1ccc(N=C2C(=O)N(Cc3ccccc3)c3ccccc32)cc1 | B16 | cell growth or viability, MTT |  | 48 h | IC50 | 500 nM |
| O=C(O[C@@H]1O[C@@H]2COC(=O)c3cc(O)c(O)c(O)c3-c3c(cc(O)c(O)c3O)C(=O)O[C@H]([C@H]1O)[C@@H]2O)c1cc(O)c(O)c(O)c1 | Streptococcus gordonii | microbial growth, disc diffusion |  | 500 µg/disc | inhibition zone | 14 mm |
| C[C@H]1[C@H](NC(=O)/C(=N\OC(C)(C)C(=O)O)c2csc(N)n2)C(=O)N1S(=O)(=O)O | Acinetobacter baumannii | microbial growth, broth dilution | ATCCBAA1605 |  | MIC | > 64 µg/mL |
| Cc1cccc(N=C2C(=O)N(Cc3ccc(Br)cc3)c3ccccc32)c1 | B16 | cell growth or viability, MTT |  | 48 h | IC50 | 6870 nM |
| C[C@@H](O)[C@H]1C(=O)N2C(C(=O)O)=C(S[C@@H]3CN[C@H](C(=O)N(C)C)C3)[C@H](C)[C@H]12 | Acinetobacter baumannii | microbial growth, broth dilution | ATCCBAA1605 |  | MIC | 16 µg/mL (≈ 41.7 µM) |
| O=C1C(=Nc2cccc(Cl)c2)c2ccccc2N1Cc1ccc([N+](=O)[O-])cc1 | B16 | cell growth or viability, MTT |  | 48 h | IC50 | 550 nM |
| Cc1n[nH]c2ccc3nc(-c4ccc(C(=O)NCCN(C)C)cc4F)c4c(c3c12)CCCC4 | G-361 | cell growth or viability |  | 72 h | GI50 | 1.58 µM |
| O=C1C(=Nc2ccc(Cl)cc2)c2ccccc2N1Cc1ccc([N+](=O)[O-])cc1 | B16 | cell growth or viability, MTT |  | 48 h | IC50 | 580 nM |
| O=c1oc2c(O)c(O)cc3c(=O)oc4c(O)c(O)cc1c4c23 | Streptococcus gordonii | microbial killing, broth dilution |  |  | MBC | 400 µg/mL (≈ 1320 µM) |
| COc1cc(N=C2C(=O)Nc3ccccc32)cc(OC)c1 | B16 | cell growth or viability, MTT |  | 48 h | IC50 | 3020 nM |
| O=c1cc(OCc2cc(-c3ccccc3)no2)c2ccccc2o1 | Z-138 | cell growth or viability, MTS |  | 72 h | IC50 | > 100000 nM |
| O=C1Nc2ccccc2C1=Nc1ccccc1Br | B16 | cell growth or viability, MTT |  | 48 h | IC50 | > 100000 nM |
| CNC(C)C1CCC(N)C(OC2C(N)CC(N)C(OC3OCC(C)(O)C(NC)C3O)C2O)O1 (stereo not shown) | Acinetobacter baumannii | microbial growth, broth dilution | ATCC19606 |  | MIC | 16 µg/mL (≈ 33.5 µM) |
